Measured values taken from ChEMBL document CHEMBL1122310, “Synthesis of exo-3-phenylbicyclo[3.2.1]oct-3-en-2-amine and related compounds as potential analgesics” (1983).
“And” between values parts separate entries of the source, which are not always exact repeats. Equal values may be shown once.

Assays:
Type in all cases: functional
Rattus norvegicus [1] = organism: Rattus norvegicus; assay: Antinociceptive activity by measuring in flamed paw pressure threshold in rat
Method in brief: (§1)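 ED50 determination: six animals per dose group, each dose tested on two or three separate occasions. Pooled data (total dose groups of 12 or 18 animals) analysed by regression to give ED50. Inflamed-paw pressure test in rats; acetylcholine-induced writhing in mice. Doses for the rat paw test given po.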

Rattus norvegicus [2] = assay: Behavioral stimulant activity in rat by peroral administration; Inactive
Rattus norvegicus [3] = assay: Behavioral stimulant activity in rat by sc administration; Slight to moderate CNS stimulation
Mus musculus = organism: Mus musculus; assay: Antinociceptive activity by measuring inhibition of acetylcholine writhing in mouse; method in brief: as §1
Rattus norvegicus [4] = assay: Behavioral stimulant activity in rat by sc administration; Moderate CNS stimulation
Rattus norvegicus [5] = assay: Behavioral stimulant activity in rat by sc administration; Marked CNS stimulation
Rattus norvegicus [6] = assay: Behavioral stimulant activity in rat by sc administration; Marked CNS activity

| Structure (SMILES) | ED50 (Rattus norvegicus [1]) | Dose (Rattus norvegicus [2]) | Dose (Rattus norvegicus [3]) | ED50 (Mus musculus) | Dose (Rattus norvegicus [4]) | Dose (Rattus norvegicus [5]) | Dose (Rattus norvegicus [6]) |
| --- | --- | --- | --- | --- | --- | --- | --- |
| C1=C(c2ccccc2)[C@@H](NCCc2ccccc2)C2CCC1C2 (some centres not stated) | > 30 mg/kg | 50 mg/kg |  |  |  |  |  |
| CN(CC1CC1)[C@@H]1C(c2ccccc2)=CC2CCC1C2 (some centres not stated) | > 30 mg/kg |  | 50 mg/kg |  |  |  |  |
| COCCN(C)[C@@H]1C(c2ccccc2)=CC2CCC1C2 (some centres not stated) | > 30 mg/kg | 25 mg/kg |  |  |  |  |  |
| C=CCN[C@@H]1C(c2ccccc2)=CC2CCC1C2 (some centres not stated) | 11 mg/kg |  |  | 13.7 mg/kg | 50 mg/kg |  |  |
| CCN(CC)[C@@H]1C(c2ccccc2)=CC2CCC1C2 (some centres not stated) | > 30 mg/kg |  | 25 mg/kg | 2.4 mg/kg |  |  |  |
| C1=C(c2ccccc2)[C@@H](N2CCCC2)C2CCC1C2 (some centres not stated) | 15.7 mg/kg |  |  | 19 mg/kg |  | 25 mg/kg and 50 mg/kg |  |
| CN[C@@H]1C(c2ccccc2)=CC2CCC1C2 (some centres not stated) | 13.4 mg/kg |  |  | 4 mg/kg |  |  |  |
| CN(C)[C@@H]1C(c2ccccc2)=CC2CCC1C2 (some centres not stated) | 2.9 mg/kg |  |  | 3.9 mg/kg |  | 50 mg/kg |  |
| CCCN(C)[C@@H]1C(c2ccccc2)=CC2CCC1C2 (some centres not stated) | > 30 mg/kg | 25 mg/kg |  |  |  |  |  |
| COc1cccc(C2=CC3CCC(C3)[C@@H]2N(C)C)c1 (some centres not stated) | 7.8 mg/kg |  |  | 34.4 mg/kg |  | 50 mg/kg |  |
| CCN(C)[C@@H]1C(c2cccc(O)c2)=CC2CCC1C2 (some centres not stated) | > 30 mg/kg | 25 mg/kg |  |  |  |  |  |
| CC(C)N(C)[C@@H]1C(c2ccccc2)=CC2CCC1C2 (some centres not stated) | > 30 mg/kg | 25 mg/kg |  |  |  |  |  |
| C=CCN(C)[C@@H]1C(c2ccccc2)=CC2CCC1C2 (some centres not stated) | > 30 mg/kg | 25 mg/kg |  |  |  |  |  |
| CCN(C)[C@@H]1C(c2ccccc2)=CC2CCC1C2 (some centres not stated) | 1.4 mg/kg |  |  | 11.8 mg/kg |  | 25 mg/kg |  |
| C1=C(c2ccccc2)[C@@H](NCC2CCCO2)C2CCC1C2 (some centres not stated) | > 30 mg/kg | 50 mg/kg |  | > 30 mg/kg |  |  |  |
| COCCN[C@@H]1C(c2ccccc2)=CC2CCC1C2 (some centres not stated) |  |  |  | 27.7 mg/kg |  |  |  |
| C1=C(c2ccccc2)[C@@H](NCC2CC2)C2CCC1C2 (some centres not stated) | > 30 mg/kg | 25 mg/kg |  | 4.1 mg/kg |  |  |  |
| CCCN[C@@H]1C(c2ccccc2)=CC2CCC1C2 (some centres not stated) | > 30 mg/kg |  | 25 mg/kg |  |  |  |  |
| CC(C)N[C@@H]1C(c2ccccc2)=CC2CCC1C2 (some centres not stated) | > 30 mg/kg |  |  | 15.4 mg/kg |  |  |  |
| CN(C)CCN(C)[C@@H]1C(c2ccccc2)=CC2CCC1C2 (some centres not stated) | > 30 mg/kg | 25 mg/kg |  |  |  |  |  |
| CN(C)CCN[C@@H]1C(c2ccccc2)=CC2CCC1C2 (some centres not stated) | 18.1 mg/kg | 50 mg/kg |  | 31 mg/kg |  |  |  |
| CCN[C@@H]1C(c2ccccc2)=CC2CCC1C2 (some centres not stated) | 3.1 mg/kg |  | 25 mg/kg | 15.6 mg/kg |  | 50 mg/kg |  |
| CCN(C)[C@@H]1C(c2cccc(OC)c2)=CC2CCC1C2 (some centres not stated) | 10.4 mg/kg |  |  | 30.6 mg/kg |  |  |  |
| N[C@@H]1C(c2ccccc2)=CC2CCC1C2 (some centres not stated) | > 10 mg/kg | 25 mg/kg |  | 8.3 mg/kg |  |  | 25 mg/kg |
| CC(N)Cc1ccccc1 (configuration not stated) [AMPHETAMINE] | 2.1 mg/kg |  | 6.25 mg/kg | 1.6 mg/kg |  | 12.5 mg/kg |  |
| COc1ccc2c3c1O[C@H]1[C@@H](O)C=C[C@H]4[C@@H](C2)N(C)CC[C@@]341 [CODEINE] | 5.7 mg/kg | 50 mg/kg |  | 10.3 mg/kg |  |  |  |
